This note sets out measurements from ChEMBL document CHEMBL1154440, “Design and synthesis of 2-(2,6-dibromophenyl)-3-heteroaryl-1,3-thiazolidin-4-ones as anti-HIV agents” (Eur J Med Chem, 2008).

Data set [1] can be described thus: Selectivity index, ratio of CC50 for human CEM cells to EC50 for HIV1 3B. The format is toxicity, cell-based, CCRF-CEM. To be noted: read-out: Ratio CC50/EC50.
Data set [2] has as its system Human immunodeficiency virus 2. Put plainly: Antiviral activity against HIV2 ROD replication in human CEM cells assessed as inhibition of virus-induced syncytium formation at subtoxic concentration after 4 days. To be noted: CCRF-CEM.
A short description of data set [3]: Cytotoxicity against human MT4 cells by MTT assay. The format is cell-based. A digest of the protocol: (§1)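 CC50 was measured in parallel with the antiviral assays. It is the compound concentration that reduced by 50% the number of viable cells in mock-infected MT-4 or CEM cultures.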
Data set [4] relates to Human immunodeficiency virus 1. Put plainly: Antiviral activity against HIV1 3B replication in human CEM cells assessed as inhibition of virus-induced syncytium formation after 4 days. To be noted: Human immunodeficiency virus 1, 3B, CCRF-CEM, 96 h.
Data set [5] can be described thus: Cytotoxicity against human CEM cells by MTT assay. To be noted: CEM cells (CCRF-CEM). The format is cell-based. A digest of the protocol: as §1
(In general: Tetrazolium assays rely on reduction of a dye to a coloured formazan, in cell work by metabolically active cells.)

The nature of data set [6]: Selectivity index, ratio of CC50 for human MT4 cells to EC50 for HIV1 3B. The data set is classed as toxicity, cell-based. The following applies: read-out: Ratio CC50/EC50. A digest of the protocol: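 Selectivity index is CC50/EC50. CC50 comes from the viable-cell count in mock-infected MT-4 cells.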
The target in data set [7] is Human immunodeficiency virus type 1 reverse transcriptase (Human immunodeficiency virus 1) (UniProt Q72547). Description: Inhibition of HIV1 reverse transcriptase at 100 ug/ml after 1 hr by microtiter plate ELISA. An outline of the steps: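 Nonradioactive kit ELISA. HIV-1 RT, template/primer and biotin- and DIG-labelled dNTPs were incubated in lysis buffer with or without inhibitor for 1 h at 37 °C. Product was captured on streptavidin and detected with anti-DIG-peroxidase and ABTS substrate. Absorbance at 405 nm is proportional to RT activity.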
A general note: In an ELISA, binding on a coated surface is turned into a signal by an enzyme label.

Data set [8] relates to Human immunodeficiency virus 1. Description: Antiviral activity against HIV1 3B replication in human MT4 cells assessed as inhibition of virus-induced cytopathic effect after 5 days by tetrazolium-based colorimetric assay. The format is functional, organism-based. The following applies: Human immunodeficiency virus 1, 3B, MT4, 120 h. In general terms: Cytopathic effects are the visible damage that an infection or toxin causes in cultured cells.

Data set [9] has as its system Human immunodeficiency virus 2. Put plainly: Antiviral activity against HIV2 ROD replication in human MT4 cells assessed as inhibition of virus-induced cytopathic effect at subtoxic concentration after 5 days by tetrazolium-based colorimetric assay. The format is functional, organism-based.

Activity calls are given as the source filed them. The calls are words filed in the database; no cut-off is given here. Where only a bound is given, the exact number is not on record here.

What is called CC50 is the concentration that lowers cell viability or growth by half. High values mean lower toxicity to the cells, low ones greater toxicity to the cells. One may read the EC50 as the concentration at which the effect is half-maximal. What is called inhibition is the drop in the measured response relative to a control, in per cent. Read a low inhibition as little suppression. For the compound `O=C1CSC(c2c(Br)cccc2Br)N1c1ccccn1` (centres undefined), the selectivity ratio in data set [1] came out at 66; in data set [6], 60. Besides, the result in [2] and in data set [9] was inactive. The figures for the CC50 in data set [3] and in [5] were 13.1 µM and 17.1 µM, respectively. Also, the EC50 in data set [4] came out at 0.27 µM; in data set [8] it was 0.22 µM. This compound also yielded an inhibition in data set [7] of 85.2%.

For `Cc1cccc(N2C(=O)CSC2c2c(Br)cccc2Br)n1` (centres undefined), the selectivity ratio in data set [1] was 2950; in [6], 2660. Also, the outcome in data set [2] and in data set [9] was inactive. The CC50 in data set [3] and in data set [5] was 233 µM throughout. Also, the EC50 amounted to 0.08 µM in data set [4] and 0.09 µM in data set [8]. The inhibition in data set [7] was determined as 79.5%.

Take `Cc1nc(N2C(=O)CSC2c2c(Br)cccc2Br)nc(C)c1C` (centres undefined): the selectivity ratio in data set [1] is more than 5020; in [6], 3720. The outcome in [2] and in data set [9] was inactive. The cytotoxic concentration (CC50) in data set [3] was 227 µM; in data set [5], more than 273 µM. In addition, the EC50 in data set [4] and in [8] was 0.06 µM in each case. Besides, the inhibition in data set [7] amounted to 100%.

Consider `Cc1cc(C)nc(N2C(=O)CSC2c2c(Br)cccc2Br)n1` (centres undefined), for which the inhibition in data set [7] came out at 100%.

With `Cc1cc(-c2ccccc2)nc(N2C(=O)CSC2c2c(Br)cccc2Br)n1` (centres undefined), the outcome in data set [2] and in [9] was inactive. The same compound registered a CC50 in data set [3] of 184 µM. In addition, in data set [6], the selectivity ratio was less than 21. In addition, the inhibition in data set [7] came out at 17.8%. Moreover, the EC50 in [8] is more than 8.65 µM.

Take `Cc1ccnc(N2C(=O)CSC2c2c(Br)cccc2Br)n1` (centres undefined): the selectivity ratio in data set [1] was determined as 930; in data set [6] it was 757. Further, the outcome in data set [2] and in [9] was inactive. The CC50 in [3] was 33.9 µM; in data set [5] it was 36.3 µM. For the same compound, the half-maximal effective concentration (EC50) in data set [4] and in data set [8] was 0.04 µM each time. In addition, the inhibition in data set [7] came out at 100%.

For the compound `Cc1ccnc2c1NC(=O)c1cccnc1N2C1CC1` [NEVIRAPINE], the values for the selectivity ratio in data set [1] and in data set [6] were more than 370 and more than 1000, respectively. Moreover, the result in data set [2] and in data set [9] was inactive. Moreover, the CC50 was more than 50 µM in [3] and more than 4 µM in data set [5]. Moreover, the EC50 turned out to be 0.01 µM in [4] and 0.05 µM in data set [8].

Regarding `Clc1cccc(Cl)c1C1SCc2nc3ccccc3n21` (centres undefined), the result in [2] and in data set [9] was inactive. Also, the selectivity ratio in data set [6] was found to be 16.

For `O=C1CSC(c2c(Br)cccc2Br)N1c1ncccn1` (centres undefined), the selectivity ratio in data set [1] was found to be 769; in data set [6], 687. Further, the result in data set [2] and in data set [9] was inactive. The CC50 was determined as 172 µM in data set [3] and 179 µM in [5]. Besides, the EC50 in data set [4] was 0.23 µM; in data set [8], 0.24 µM. In data set [7], this compound yielded an inhibition of 100%.

For the compound `Fc1cccc(F)c1C1SCc2nc3ccccc3n21` (centres undefined) [THIAZOLOBENZIMIDAZOLE], the selectivity ratio in data set [1] was found to be 45; in [6], 54.5. The result in data set [2] and in data set [9] was inactive.

Turning to `O=C1CSC(c2c(Br)cccc2Br)N1c1nccs1` (centres undefined), the selectivity ratio was 194 in data set [1] and 218 in data set [6]. For the same compound, the result in data set [2] and in data set [9] was inactive. Besides, the 50% cytotoxic concentration (CC50) in data set [3] and in data set [5] was 109 µM throughout. For the same compound, the EC50 in [4] turned out to be 0.56 µM; in data set [8], 0.5 µM. The inhibition in data set [7] was 69.5%.

Turning to `Cc1nc(N2C(=O)CSC2c2c(Br)cccc2Br)ccc1Br` (centres undefined), the selectivity ratio amounted to 53 in [1] and 96 in data set [6]. The outcome in [2] and in data set [9] was inactive. The CC50 in data set [3] and in data set [5] was 98 µM throughout. Further, the EC50 in data set [4] amounted to 1.83 µM; in [8] it was 1.03 µM. Moreover, in [7], the inhibition is 61.4%.

For the compound `Cc1cc(N2C(=O)CSC2c2c(Br)cccc2Br)nc(C)n1` (centres undefined), the values for the selectivity ratio in data set [1] and in [6] were 7 and 6, respectively. Further, the result in data set [2] and in data set [9] was inactive. Besides, the CC50 in data set [3] was determined as 33.4 µM; in data set [5] it was 33.5 µM. In addition, the EC50 in [4] came to 4.67 µM; in data set [8], 5.21 µM. For the same compound, in data set [7], the inhibition came to 66.4%.

`O=C1CSC(c2c(Br)cccc2Br)N1Cc1ccco1` (centres undefined): the selectivity ratio in [1] was determined as 200; in data set [6] it was 171. Further, the outcome in [2] and in data set [9] was inactive. Moreover, the figures for the CC50 in data set [3] and in data set [5] were 36.4 µM and 36.6 µM, respectively. Also, the EC50 in data set [4] is 0.18 µM; in data set [8] it was 0.21 µM. In addition, the inhibition in data set [7] stood at 99%.

Take `O=C1CSC(c2c(Br)cccc2Br)N1Cc1ccccn1` (centres undefined): the values for the selectivity ratio in [1] and in data set [6] were 283 and 209, respectively. Besides, the outcome in data set [2] and in data set [9] was inactive. Besides, the CC50 worked out at 174 µM in data set [3] and 117 µM in data set [5]. The EC50 in [4] worked out at 0.63 µM; in data set [8], 0.84 µM. Further, the inhibition in data set [7] came to 97.6%.

Consider `O=C1CSC(c2c(Br)cccc2Br)N1Cc1cccs1` (centres undefined), for which the selectivity ratio in data set [1] and in data set [6] was 59 in each case. Also, the result in [2] and in [9] was inactive. Besides, the CC50 came out at 34.6 µM in data set [3] and 35.6 µM in data set [5]. Further, the EC50 in [4] turned out to be 0.6 µM; in data set [8], 0.58 µM. This compound also registered an inhibition in data set [7] of 84.3%.

With `O=C1CSC(c2c(Br)cccc2Br)N1c1cccc(C(F)(F)F)n1` (centres undefined), the selectivity ratio turned out to be 8 in data set [1] and 7 in data set [6]. Moreover, the result in [2] and in [9] was inactive. Moreover, the results for the CC50 in data set [3] and in data set [5] were 30 µM and 29.8 µM, respectively. In addition, the values for the EC50 in data set [4] and in [8] were 3.96 µM and 4.56 µM, respectively. The compound further yielded an inhibition in [7] of 23.9%.

Turning to `Cc1cc(C(F)(F)F)nc(N2C(=O)CSC2c2c(Br)cccc2Br)n1` (centres undefined), the results for the selectivity ratio in [1] and in data set [6] were 161 and 99, respectively. For the same compound, the result in data set [2] and in data set [9] was inactive. Further, the 50% cytotoxic concentration (CC50) was determined as 32.6 µM in [3] and 59.3 µM in data set [5]. Besides, the values for the EC50 in data set [4] and in data set [8] were 0.36 µM and 0.32 µM, respectively. In addition, the inhibition in data set [7] was 85.4%.
